# Bioassay records from PubChem BioAssay.
# L major viab: Leishmania major promastigote growth inhibition, primary screen; Leishmania major promastigotes, resazurin fluorescence viability; hit rate 9% among 200,000; AID 1063, 2008; inhibition, % at 10 µM; in the data active = inhibition above about 50%;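 note: promastigotes grown with compound for 44 hours at 28 °C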
# NALP1 yeast inh: NALP1 inflammasome inhibitors in reconstituted yeast, colorimetric, S. cerevisiae, triplicate retest | S. cerevisiae NALP1/ASC/caspase-1 growth, X-gal OD620, 72 h | inhibition, % at 10 µM | hit rate 0.61% among 280,000; in the data active = inhibition mostly above about 24%, no sharp cut-off; inactive = mostly below about 32%
# Calb FLC: C. albicans growth inhibition with fluconazole, primary screen, CaCi-2 strain, Alamar Blue fluorescence | C. albicans CaCi-2 + fluconazole, 48 h | hit rate 0.57% among 300,000 | AID 1979, 2009 | growth inhibition, % (no concentration beside the values);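 active = growth inhibition above about 58% in most replicates, limit read from the data, passing the limit was not always enough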;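 note: all wells also contain fluconazole at 8 µg/ml as a sub-toxic cotreatment; 0% = median of DMSO wells and 100% = median of geldanamycin control wells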
# PolyA inh: polyadenylation inhibitors in yeast reporter cells, primary screen, luminescence, S. cerevisiae | S. cerevisiae SKY197-pL101 polyadenylation reporter, beta-gal luminescence; efflux-impaired pdr1/pdr3 knockout yeast; score 100 = 6 SD above DMSO | activity score, % at 12 µM | hit rate 0.02% among 300,000;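 active = lowest replicate activity score at least 50, where 100 means six control SD above control mean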;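 note: yeast exposed to compound for 9 h at 30 °C; higher score means more reporter readthrough which indicates perturbed polyadenylation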
# T cruzi repl: inhibitors of intracellular T. cruzi growth, primary screen, luminescence, NIH3T3 host cells; T. cruzi beta-gal in NIH3T3, 90 h; inhibition, % (test concentration not listed); hit rate 1.4% among 300,000;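 active = mean inhibition across valid replicates above about 55%, limit read from the data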;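 note: signal also drops with host cell toxicity which is not excluded here; 0% = plate median of DMSO wells and 100% = zero luminescence signal; higher percent means less beta-gal luminescence so fewer parasites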
#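 Material: NIH/3T3 host cells with β-galactosidase reporter T. cruzi; Input: 5,000 host fibroblasts per well; Medium: DMEM, 2% fetal bovine serum; Compound: 50 nL DMSO compound solution per well; Schedule: 3 h host attachment, then at least 90 h co-culture; Detection: luminescent β-galactosidase signal after 60 min lysis.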
# NLRP3 yeast inh: NALP3 inflammasome inhibitors in reconstituted yeast, primary screen, luminescence, uHTS; inhibition, % at 10 µM; Yeast reconstituted NLRP3/ASC/caspase-1, beta-gal luminescence, 24 h; hit rate 0.39% among 330,000;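 active = inhibition of 50% or more; inactive = inhibition below 50%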;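 note: plate controls were induced DMSO wells for no effect and uninduced yeast grown without galactose for full effect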
# Active calls of the source: *; / = not tested or not shown. This excerpt belongs to a sample that is enriched for hits.
SMILES,L major viab,NALP1 yeast inh,Calb FLC,PolyA inh,T cruzi repl,NLRP3 yeast inh
O=C(CCC1CCCN(Cc2cccc3c2OCO3)C1)NCc1ccc(F)c(F)c1 (stereo not given),87.4*,4.0,-18.9,-0.4,62.1*,4.6
O=C1Nc2ccc([N+](=O)[O-])cc2OC1CCN1CCN(c2ccccc2)CC1 (stereo not given),4.4,15.5,-1.6,-14.2,1.0,17.1
CN1CCN(C(c2ccccc2)c2ccccc2)CC1,/,/,/,/,/,-44.0
COc1cccc(CC2(CO)CCCN(Cc3cc4ccccc4[nH]3)C2)c1 (stereo not given),74.1*,0.7,-5.6,15.2,67.3*,3.0
Cc1ccc(NC(=O)NCc2ccccn2)cc1,-5.2,2.0,-2.8,-2.5,-9.5,-7.7
CCOc1cc(C(=O)N2CCN(C/C=C/c3ccccc3)CC2)cc(OCC)c1OCC,65.9*,2.5,-7.8,13.4,33.2,23.3
Cc1ccc(SCc2cc(=O)n3ccsc3n2)c(C)c1,-7.0,23.1,-6.6,-27.6,-1.7,-2.8
O=C(O)c1ccccc1Nc1cc(Cl)c2nonc2c1[N+](=O)[O-],/,-6.1,26.3,6.7,9.1,26.4
Cc1cccc(NC(=S)NC(C)C(c2ccccc2)N2CCN(C)CC2)c1C (stereo not given),1.8,-7.9,-14.1,-11.1,16.2,2.2
CCc1cccc2c(/C=N/NC(=O)c3cccc(S(=O)(=O)Nc4ccccc4Cl)c3)c[nH]c12,-2.9,29.0,-13.2,-4.7,-1.5,0.0
CCCCCCC1(C)NC(=S)N(c2ccccc2)N1 (stereo not given),50.8*,15.6,-13.7,0.3,-6.5,18.8
CCOC(=O)/C=C/C(=O)Nc1cccc([N+](=O)[O-])c1,0.5,80.7*,-9.7,0.1,34.7,1.7
O=C(NNc1c2ccccc2nc2ccccc12)c1ccc(O)cc1,70.8*,15.4,4.6,6.4,0.1,19.0
O=C(O)CNC(=O)c1ccc(NS(=O)(=O)c2ccc3ccccc3c2)cc1,/,2.0,-1.0,-14.2,-4.9,-6.9
Cc1ccc(C(C(=O)NC2CCCC2)N(C(=O)c2csnn2)c2ccccc2)o1 (stereo not given),/,3.2,1.6,-0.7,0.5,18.0
N#C/C(=C\Nc1ccc2c(c1)OCCO2)C(=O)NCc1ccco1,/,20.3,-0.1,8.7,-9.1,17.5
O=C(c1cc2ccccc2cc1O)N1CCN(c2ccccc2O)CC1,/,/,76.6*,-6.8,-11.7,11.3
S=C(NCc1ccccc1)N1CCn2cccc2C1c1cccnc1 (stereo not given),91.0*,4.5,-0.2,-7.9,58.8*,/
Cc1ccc(NC(=O)CN2C(=O)NC(Cc3c[nH]c4ccccc34)C2=O)cc1S(=O)(=O)N1CCCCC1 (stereo not given),-6.7,26.7,4.9,4.5,-21.5,7.6
COc1ccc(/C=C(/C(=O)NCc2ccccc2)c2ccccc2)cc1,92.3*,25.9,41.5,-28.2,27.9,11.0
O=C(Cc1ccccc1Cl)NCc1cccnc1,/,23.5,4.4,7.9,-1.4,-1.3
O=C(CSCCO)Nc1cccc([N+](=O)[O-])c1,64.8*,10.0,-4.7,10.7,-2.6,8.5
Cc1cc(-c2cc(C(=O)Nc3ccccc3)on2)nc(NC2CCCC2)n1,/,/,-2.0,-12.4,-11.1,18.2
COc1ccc(NC(=O)C2CCCN2S(=O)(=O)c2cccs2)c([N+](=O)[O-])c1 (stereo not given),/,/,-7.4,-8.5,-11.5,12.4
O=C1[C@@H]2Cc3c([nH]c4ccccc34)C(c3cccc([N+](=O)[O-])c3)N2C(=O)CN1C1CCN(Cc2ccccc2)CC1 (stereo not given in full),/,18.7,17.7,12.3,70.9*,21.7
CC(=O)OCC1=C(C(=O)O)N2C(=O)[C@@H](NC(=O)Cc3cccs3)[C@H]2SC1,-4.4,135.8*,/,-14.2,-1.3,-1.4
